Source: PubChem (Johns Hopkins Ion Channel Center)
Only some compounds are listed: those with a hit (about 2.3% of all), similar ones and a draw of the others.
TRPC6 inhibitor: blocks the mouse TRPC6 cation channel; Q61143; HEK293-TRPC6, membrane potential dye, ACh-evoked depolarization; stronger effect = lower value; B-score at 10 µM; 310,000 compounds, 1.1% hits; AID 2553;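 active = B-score under library mean minus 3 SD, initial fluorescence not abnormally high, positive integrated signal ratio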;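 also: B-score derived from integrated fluorescence ratio over the kinetic read; more negative B-score means stronger inhibition of depolarization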
TRPC4 block: inhibitors of mouse TRPC4 channel; 300,000 compounds, 0.39% hits; B-score at 10 µM; HEK293 TRPC4beta/mu-opioid, DAMGO-evoked Fluo4 calcium flux; stronger effect = lower value; AID 2247;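 active = B-score over 3 SD under the library average, no early fluorescence shift, positive overall ratio signal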
Target sequence (Q9QUQ5 whole entry, looked up): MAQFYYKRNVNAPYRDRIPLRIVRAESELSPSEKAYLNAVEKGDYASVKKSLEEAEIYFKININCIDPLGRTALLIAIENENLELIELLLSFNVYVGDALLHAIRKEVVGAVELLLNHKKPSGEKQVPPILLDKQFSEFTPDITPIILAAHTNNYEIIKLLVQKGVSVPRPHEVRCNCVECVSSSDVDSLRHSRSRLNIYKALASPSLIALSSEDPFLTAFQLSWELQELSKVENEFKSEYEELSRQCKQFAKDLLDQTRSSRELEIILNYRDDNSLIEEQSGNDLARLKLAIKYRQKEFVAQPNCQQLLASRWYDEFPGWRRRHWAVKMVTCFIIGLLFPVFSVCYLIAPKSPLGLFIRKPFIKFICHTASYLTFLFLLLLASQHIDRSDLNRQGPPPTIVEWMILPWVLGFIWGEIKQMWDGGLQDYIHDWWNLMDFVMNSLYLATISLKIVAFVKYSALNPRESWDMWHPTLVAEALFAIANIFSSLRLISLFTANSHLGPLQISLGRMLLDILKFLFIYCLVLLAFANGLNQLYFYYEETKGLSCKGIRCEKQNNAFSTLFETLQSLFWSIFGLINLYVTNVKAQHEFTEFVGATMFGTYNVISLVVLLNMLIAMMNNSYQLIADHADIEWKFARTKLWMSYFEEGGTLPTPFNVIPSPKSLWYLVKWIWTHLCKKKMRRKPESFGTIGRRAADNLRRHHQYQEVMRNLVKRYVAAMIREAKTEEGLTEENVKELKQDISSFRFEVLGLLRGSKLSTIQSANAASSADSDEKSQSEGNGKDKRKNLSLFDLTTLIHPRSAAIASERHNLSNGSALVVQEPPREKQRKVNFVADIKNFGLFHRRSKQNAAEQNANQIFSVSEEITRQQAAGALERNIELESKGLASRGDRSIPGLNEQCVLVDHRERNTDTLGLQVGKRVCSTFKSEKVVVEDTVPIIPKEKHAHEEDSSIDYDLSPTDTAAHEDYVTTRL
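material = TRPC4beta/mu-opioid receptor HEK293 cell line | probe or stimulus = sequential submaximal and maximal DAMGO stimulation | compound dosing = one concentration per compound | measured by = Fluo4 Ca2+ flux fluorescence | evaluation = integrated fluorescence ratio relative to baseline, converted to per-well B score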
TRPC4 PAM: allosteric potentiators of mouse TRPC4 channel; 310,000 compounds, 0.42% hits; B-score at 10 µM; Q9QUQ5; HEK293 TRPC4beta/mu-opioid, DAMGO EC20, Fluo-4 Ca2+ flux; stronger effect = higher value;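 active = B-score of calcium response area above 5 SD of library B-scores, with initial fluorescence ratio within 5 SD of library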
TRPC6 activator: mouse TRPC6 channel activation. HEK293-TRPC6 membrane potential dye fluorescence; stronger effect = higher value. B-score at 10 µM. 310,000 compounds, 0.13% hits. AID 2550;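 active = B-score of the integrated fluorescence ratio above library mean plus 3 SD, and starting fluorescence ratio within library mean plus 5 SD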;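 also: higher score means more depolarization so channel activation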
TRPC4 agonist: activators of mouse TRPC4 channel; Q9QUQ5; HEK293 TRPC4beta/mu-opioid, Fluo4 calcium fluorescence; stronger effect = higher value; B-score at 10 µM; 310,000 compounds, 0.49% hits; AID 2237;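 active = B-score above 5 SD of library B-scores, and initial fluorescence ratio not above library mean plus 5 SD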;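 also: positive B-score marks a calcium rise read as TRPC4 activation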
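Material: TRPC4beta and mu-opioid receptor HEK293 stable cells | Incubation: 45 min room-temperature Fluo4 loading, 110 s read | Detection: Kinetic Fluo4 calcium fluorescence | Measure: Integrated baseline-normalised fluorescence ratio, converted to per-well B score | Benchmarks: Low control buffer alone, high control maximal DAMGO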
TRPC4 sel inh 2: second check of whether TRPC6 inhibitors also affect mouse TRPC4; 920 compounds, 42% hits; AID 2776; shares compounds with TRPC6 inhibitor; inhibition, % at 10 µM; HEK293 TRPC4/MOR, membrane potential dye fluorescence; channel activated by saturating DAMGO dose;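 active = compounds whose fluorescence signal differed from control wells by over 3 SD, either direction, in both duplicate plates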
TRPC4 spec: selectivity of TRPC6 inhibitors: effect on mouse TRPC4. activity change, negative = inhibition, % at 10 µM. HEK293 TRPC4/mu-opioid, membrane potential fluorescence. shares compounds with TRPC6 inhibitor. 920 compounds, 61% hits;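 active = rise or fall in signal beyond 3 SD of buffer-only wells in both replicate plates, either sign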;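 also: integrated kinetic ratio of fluorescence range over baseline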
HEK293 MPD ctr 2-1: second check of TRPC6 inhibitor effects in parental HEK293 cells; shares compounds with TRPC6 inhibitor; signal change vs control, % at 10 µM; parental HEK293 membrane potential dye fluorescence; maximal acetylcholine challenge after compound addition; AID 2779; 920 compounds, 31% hits;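 active = membrane potential signal moving either way by over 3 SD of the maximum-effect control, in both duplicate plates, meaning non-specific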
HEK293 MPD ctr-1: checks TRPC6 inhibitor effects in parental HEK293 cells; AID 2780; shares compounds with TRPC6 inhibitor; parental HEK293 membrane potential dye fluorescence; membrane potential signal change, % at 10 µM; 920 compounds, 60% hits;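 active = membrane potential signal shifting up or down by more than 3 SD of buffer-only wells, on both duplicate plates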
HEK293 MPD ctr-2: counter-screen for TRPC6 modulators: effect in parental HEK293 cells | AID 488924 | 2,400 compounds, 51% hits | membrane potential dye fluorescence | membrane potential signal change, % at 10 µM | shares compounds with TRPC6 inhibitor;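 active = membrane potential signal moves up or down beyond 5 SD from buffer-only wells, on both duplicate plates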
HEK293 MPD ctr 2-2: second counter-screen for TRPC6 modulators: effect in parental HEK293 cells | shares compounds with TRPC6 inhibitor | membrane potential dye fluorescence; after compound, maximal acetylcholine stimulation | inhibition, % at 10 µM | 2,400 compounds, 14% hits | AID 488926;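 active = membrane potential signal drops by more than 5 SD from the mean control signal, in both duplicate plates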
TRPC4 ctr mod: tests whether TRPC6 modulators also affect mouse TRPC4; percent change from control (negative = decrease, positive = increase), % at 10 µM; 2,400 compounds, 69% hits; shares compounds with TRPC6 inhibitor; HEK293 TRPC4/mu-opioid, membrane potential fluorescence; AID 488927;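 active = membrane potential signal moved up or down beyond 5 SD of buffer control wells, in both duplicate plates, actives on both sides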
TRPC4/MOR inh 2: mouse TRPC4 off-target activity of TRPC6 modulators, second screen. shares compounds with TRPC6 inhibitor. HEK293 TRPC4/mu-opioid, membrane potential dye fluorescence; stimulated with maximal-effect DAMGO. inhibition, % at 10 µM. 2,400 compounds, 55% hits;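 active = drop in membrane potential signal beyond 5 SD of the control wells in both duplicate plates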;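 also: TRPC4 counter screen for TRPC6 hits run under conditions tuned for TRPC6 not TRPC4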
TRPC6 inh conf: confirmation of mouse TRPC6 inhibitors. inhibition, % at 10 µM. HEK293-TRPC6, membrane potential dye, ACh-evoked depolarization. 3,300 compounds, 43% hits. AID 488960. shares compounds with TRPC6 inhibitor;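 active = fluorescence ratio falls more than 5 SD below the full-stimulation control mean, in both duplicate runs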;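 also: integrated fluorescence ratio of peak minus minimum over baseline after agonist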
TRPC6 act confirm: confirmation of mouse TRPC6 activators; shares compounds with TRPC6 inhibitor; HEK293-TRPC6 membrane potential dye fluorescence, FDSS; activation, % at 10 µM; 2,800 compounds, 11% hits; AID 488961;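 active = ratio signal rise beyond 5 SD above unstimulated control wells' mean, seen in both duplicate runs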
Large screens that a line does not name were inactive (follow-up assays come after a bar, where shown).

CC1CCCN(C(=O)c2ccc3c(c2NCCO)C(=O)c2ccccc2C3=O)C1 (configuration not stated)	TRPC6 inhibitor -5.9 | HEK293 MPD ctr-2 -235% | HEK293 MPD ctr 2-2 inactive | TRPC4 ctr mod -36% | TRPC4/MOR inh 2 68% | TRPC6 inh conf 49% | TRPC6 act confirm inactive
CCCCc1ncc(CN2CCC(n3nccc3NC(=O)c3ccccc3Cl)CC2)[nH]1	none
O=S1(=O)CCO[C@H]2Cc3ccccc3[C@H]2N1Cc1ccc(F)cc1	none
CCOC(=O)CNS(=O)(=O)c1ccc(S(=O)(=O)N2CCCC2)cc1	TRPC6 inhibitor -7.85 | TRPC4 sel inh 2 inactive | TRPC4 spec inactive | HEK293 MPD ctr 2-1 inactive | HEK293 MPD ctr-1 inactive | TRPC6 inh conf inactive | TRPC6 act confirm inactive
COc1ccc(Cl)cc1Nc1cc(C)nc2ccccc12	TRPC6 inhibitor -5.4 | HEK293 MPD ctr-2 -75.5% | HEK293 MPD ctr 2-2 inactive | TRPC4 ctr mod -12.0% | TRPC4/MOR inh 2 70.0% | TRPC6 inh conf 56.0% | TRPC6 act confirm inactive
CN1CCN(CC(=O)N2c3ccccc3Sc3ccccc32)CC1	none
Cc1cc(Nc2cccc([N+](=O)[O-])c2)c2ccccc2n1	TRPC6 inhibitor -8.1 | HEK293 MPD ctr-2 -164% | HEK293 MPD ctr 2-2 inactive | TRPC4 ctr mod -34% | TRPC4/MOR inh 2 52% | TRPC6 inh conf 46% | TRPC6 act confirm inactive
CCOC(=O)C1=NN(C(=O)c2ccc(OC)cc2)C(O)(c2ccc(Cl)cc2)C1 (configuration not stated)	TRPC6 activator 17, TRPC4 agonist 70 | HEK293 MPD ctr-2 344% | HEK293 MPD ctr 2-2 inactive | TRPC4 ctr mod 76% | TRPC4/MOR inh 2 inactive | TRPC6 act confirm 209%
CC1CCN(S(=O)(=O)c2ccc3c(ccn3CCC(=O)N3CCCCC3)c2)CC1	TRPC6 inhibitor -6.2 | HEK293 MPD ctr-2 inactive | HEK293 MPD ctr 2-2 inactive | TRPC4 ctr mod 9.5% | TRPC4/MOR inh 2 inactive | TRPC6 inh conf 78%
CCC1CCCCN1CC(O)Cn1c2ccccc2n2c(=O)cc(C)c(C#N)c12 (configuration not stated)	TRPC6 inhibitor -7.8 | TRPC4 sel inh 2 78% | TRPC4 spec inactive | HEK293 MPD ctr 2-1 inactive | HEK293 MPD ctr-1 -153% | TRPC6 inh conf 57% | TRPC6 act confirm inactive
CCCCN(CC(O)COc1cccc(C)c1)CC(O)COc1cccc(C)c1 (configuration not stated)	none
CCCC(NC(=O)Cc1c(C)c2c(cc(C)c3c(C)coc32)oc1=O)C(=O)O (configuration not stated)	none
CN(C)CCNc1c2c(c(C#N)c3nc4ccccc4n13)CCCC2	TRPC6 inhibitor -11 | TRPC4 sel inh 2 60% | TRPC4 spec -28% | HEK293 MPD ctr 2-1 48% | HEK293 MPD ctr-1 -384% | TRPC6 inh conf 73% | TRPC6 act confirm inactive
Cc1nn(-c2ccccc2)c(N2CCCC2)c1/C=N/Nc1ccc(S(N)(=O)=O)cc1[N+](=O)[O-]	TRPC6 inhibitor -5.5 | HEK293 MPD ctr-2 inactive | HEK293 MPD ctr 2-2 inactive | TRPC4 ctr mod -10% | TRPC4/MOR inh 2 54% | TRPC6 inh conf inactive | TRPC6 act confirm inactive
COC(C#CCCN(C)C)(c1ccccc1)c1ccccc1	TRPC6 inhibitor -6.48 | HEK293 MPD ctr-2 inactive | HEK293 MPD ctr 2-2 89.0% | TRPC4 ctr mod 14.0% | TRPC4/MOR inh 2 34.0% | TRPC6 inh conf 79.0%
O=C(Cc1ccccc1)N/N=C/c1cc(Br)cc(Br)c1O	none
COc1ccc2sc(N(CCN(C)C)C(=O)c3cc(Cl)sc3Cl)nc2c1	none
Cc1ccc(NC(=O)CC(O)(C(F)(F)F)C(F)(F)F)c(Br)c1	TRPC6 inhibitor -6.1 | HEK293 MPD ctr-2 inactive | HEK293 MPD ctr 2-2 inactive | TRPC4 ctr mod inactive | TRPC4/MOR inh 2 inactive | TRPC6 inh conf inactive
Cc1cccc(-c2nc(=S)c3c(n2Cc2ccco2)CCCC3)c1	TRPC6 inhibitor -6.3 | HEK293 MPD ctr-2 184% | HEK293 MPD ctr 2-2 inactive | TRPC4 ctr mod 42% | TRPC4/MOR inh 2 inactive | TRPC6 inh conf inactive
c1ccc(CNCCC(Cc2ccccc2)c2ccco2)cc1 (configuration not stated)	none
COc1ccc2c(c1)-c1c(ssc1=S)C(C)(C)N2	TRPC6 inhibitor -5.61 | HEK293 MPD ctr-2 -164.5% | HEK293 MPD ctr 2-2 inactive | TRPC4 ctr mod -33.0% | TRPC4/MOR inh 2 60.0% | TRPC6 inh conf 46.0% | TRPC6 act confirm inactive
Cc1ccc(C)c(NC(=O)C(NCC(C)(C)N2CCOCC2)c2ccccc2)c1 (configuration not stated)	TRPC6 inhibitor -6.7 | TRPC4 sel inh 2 inactive | TRPC4 spec 5.2% | HEK293 MPD ctr 2-1 inactive | HEK293 MPD ctr-1 7.3% | TRPC6 inh conf inactive
CCOC(=O)CCC(=O)NNC(=O)COc1ccc(C(C)C)cc1Br	none
CC1=NN(c2ccccc2)C(=O)/C1=C\c1c(C)[nH]n(-c2ccccc2)c1=O	none
CCN(CC)S(=O)(=O)N1CCC(C(=O)NCc2ccc(C)cc2)CC1	none
CN(C)CCN(Cc1ccco1)C(=O)c1cc2c(Cl)nc3ccccc3c2s1	TRPC6 inhibitor -5.2 | HEK293 MPD ctr-2 inactive | HEK293 MPD ctr 2-2 inactive | TRPC4 ctr mod inactive | TRPC4/MOR inh 2 inactive | TRPC6 inh conf inactive | TRPC6 act confirm inactive
